Columns and labels:
[1] = molecular target: T1, ATP-dependent translocase ABCB1 (Homo sapiens, UniProt P08183); test: Inhibition of P-gp ATPase activity in […] DC-3F/ADX cells assessed as increase in basal activity measured by NADH level at 5 uM by spectrophotometric method; assay type: cell-based; set-up: scale not given: the % may be the effect or the level left; conditions: Chinese hamster
Outline: (§1)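 P-gp basal MgATP hydrolysis in vesicle suspension, monitored continuously by spectrophotometry. ADP formation is coupled through phosphoenolpyruvate→pyruvate→lactate with NADH→NAD+ conversion, read as NADH absorbance at 340 nm in a 96-well plate. Compound stocks of 0.5, 5 and 50 µM give final well concentrations of 0.05, 0.5 and 5 µM. Run in triplicate.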

[2] = molecular target: T1, ATP-dependent translocase ABCB1; test: Inhibition of P-gp ATPase activity in […] DC-3F/ADX cells assessed as increase in basal activity measured by NADH level at 0.05 uM by spectrophotometric method; assay type: cell-based; set-up: scale not given: the % may be the effect or the level left; conditions: Chinese hamster; outline: as §1
[3] = molecular target: T1, ATP-dependent translocase ABCB1; test: Inhibition of P-gp ATPase activity in […] DC-3F/ADX cells assessed as increase in basal activity measured by NADH level at 0.5 uM by spectrophotometric method; assay type: cell-based; set-up: scale not given: the % may be the effect or the level left; conditions: Chinese hamster; outline: as §1
[4] = Lipophilicity, log P of the compound; assay type: physicochemical; conditions: octanol/water

T1 sequence (P08183 whole entry): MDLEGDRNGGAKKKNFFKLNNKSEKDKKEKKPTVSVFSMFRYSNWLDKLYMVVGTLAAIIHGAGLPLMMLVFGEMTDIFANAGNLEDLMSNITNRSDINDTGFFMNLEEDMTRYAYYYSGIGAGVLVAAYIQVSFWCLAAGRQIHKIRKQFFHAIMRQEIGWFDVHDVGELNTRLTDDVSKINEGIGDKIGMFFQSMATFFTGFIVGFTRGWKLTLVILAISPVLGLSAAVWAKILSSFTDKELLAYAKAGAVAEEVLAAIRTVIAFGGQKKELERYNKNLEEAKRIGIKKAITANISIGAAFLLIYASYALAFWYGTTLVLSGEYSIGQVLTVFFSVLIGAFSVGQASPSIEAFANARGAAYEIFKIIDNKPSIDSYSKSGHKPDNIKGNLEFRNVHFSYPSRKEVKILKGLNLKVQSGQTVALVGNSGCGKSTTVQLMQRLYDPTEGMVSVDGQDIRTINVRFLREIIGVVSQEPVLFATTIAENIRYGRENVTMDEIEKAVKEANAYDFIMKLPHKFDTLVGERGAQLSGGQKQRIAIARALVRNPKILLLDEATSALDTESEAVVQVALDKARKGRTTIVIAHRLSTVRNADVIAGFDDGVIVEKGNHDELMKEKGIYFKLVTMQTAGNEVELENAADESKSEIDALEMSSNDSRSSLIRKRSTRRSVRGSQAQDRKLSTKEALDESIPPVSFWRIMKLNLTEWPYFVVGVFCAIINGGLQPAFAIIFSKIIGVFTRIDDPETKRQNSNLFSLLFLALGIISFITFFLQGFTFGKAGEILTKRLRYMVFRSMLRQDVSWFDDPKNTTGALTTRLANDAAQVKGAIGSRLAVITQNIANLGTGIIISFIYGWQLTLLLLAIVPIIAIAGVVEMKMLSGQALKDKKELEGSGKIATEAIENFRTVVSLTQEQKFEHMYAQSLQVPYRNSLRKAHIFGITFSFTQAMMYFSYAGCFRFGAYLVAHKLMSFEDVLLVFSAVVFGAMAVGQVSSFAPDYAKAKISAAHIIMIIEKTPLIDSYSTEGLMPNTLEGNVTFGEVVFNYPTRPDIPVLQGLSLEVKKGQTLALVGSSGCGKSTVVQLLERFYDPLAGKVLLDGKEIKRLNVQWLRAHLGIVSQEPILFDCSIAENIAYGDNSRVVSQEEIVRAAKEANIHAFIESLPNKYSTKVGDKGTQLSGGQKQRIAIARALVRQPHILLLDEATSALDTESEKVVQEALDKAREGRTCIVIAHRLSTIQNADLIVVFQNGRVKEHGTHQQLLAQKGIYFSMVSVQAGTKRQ

| Structure (SMILES) | Activity [1] [%] | Activity [2] [%] | Activity [3] [%] | logP [4] |
| --- | --- | --- | --- | --- |
| CC(C)N(CC(O)Cn1c2ccccc2c(=O)c2ccccc21)C(C)C (configuration not stated) | 28 | 18 | 21 | 2.58 |
| O=c1c2ccccc2n(CC(O)CN2CCOCC2)c2ccccc12 (configuration not stated) | 30 | 24 | 27 | 1.08 |
| CC(=O)[C@H]1CC[C@H]2[C@@H]3CCC4=CC(=O)CC[C@]4(C)[C@H]3CC[C@]12C [PROGESTERONE] | 34 | – | 30 | – |
| CCN(CC)CC(O)Cn1c2ccccc2c(=O)c2ccccc21 (configuration not stated) | 36 | 29 | 32 | 1.98 |
| CCCNCC(O)COc1ccccc1C(=O)CCc1ccccc1 (configuration not stated) [PROPAFENONE] | 40 | – | 31 | – |
| COc1ccc(CCN(C)CCCC(C#N)(c2ccc(OC)c(OC)c2)C(C)C)cc1OC (configuration not stated) [VERAPAMIL] | 33 | – | 30 | – |
| O=c1c2ccccc2n(CC(O)CN2CCCC2)c2ccccc12 (configuration not stated) | 38 | 31 | 34 | 1.73 |

Results, then the compound that gave them:

| Activity [1] [%] | Activity [2] [%] | Activity [3] [%] | logP [4] | Structure (SMILES) |
| --- | --- | --- | --- | --- |
| 44 | 33 | 40 | 2.14 | O=c1c2ccccc2n(CC(O)CN2CCCCC2)c2ccccc12 (configuration not stated) |
| 35 | – | 31 | – | CC[C@]1(O)C[C@@H]2CN(CCc3c([nH]c4ccccc34)[C@@](C(=O)OC)(c3cc4c(cc3OC)N(C)[C@H]3[C@@](O)(C(=O)OC)[C@H](OC(C)=O)[C@]5(CC)C=CCN6CC[C@]43[C@@H]65)C2)C1 [VINBLASTINE] |
| 31 | 25 | 32 | 2.56 | O=c1c2ccccc2n(CC(O)CN2CCC(N3CCCCC3)CC2)c2ccccc12 (configuration not stated) |

Reference: ChEMBL document CHEMBL1152787, “Search for MDR modulators: design, syntheses and evaluations of N-substituted acridones for interactions with p-glycoprotein and Mg2+” (Bioorg Med Chem, 2009)
